According to ChEMBL document CHEMBL1145596 (Bioorg Med Chem Lett, 2008):
In brackets after ≈: the same amount, converted by molar mass.

How the values were obtained:
[1] = Dissociation constant, pKa of the compound; format: physicochemical
[2] = Lipophilicity, log P of the compound; format: physicochemical; conditions: octanol/water
Outline: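 LogP computed for the unprotonated molecule with a commercial software package. Not measured experimentally.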

L5178Y [3] = experiment: Cytocidal activity against human MDR1 gene transfected mouse L5178Y cells after 48 hrs by MTT method; format: functional; conditions: read-out: ID50 (the source's name)
Outline: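 Cells incubated with a range of compound concentrations for 48 h at 37 °C. Viability read by MTT. ID50 derived from the curves. Values are means of duplicate experiments.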

[4] = biological target: T1, ATP-dependent translocase ABCB1 (Homo sapiens, UniProt P08183); experiment: Reversal of P-glycoprotein-mediated multidrug resistance in human MDR1 gene transfected mouse L5178Y cells assessed as fluorescence activity ratio at 4 ug/ml by flow cytometry; format: cell-based
T1 sequence (P08183 whole entry): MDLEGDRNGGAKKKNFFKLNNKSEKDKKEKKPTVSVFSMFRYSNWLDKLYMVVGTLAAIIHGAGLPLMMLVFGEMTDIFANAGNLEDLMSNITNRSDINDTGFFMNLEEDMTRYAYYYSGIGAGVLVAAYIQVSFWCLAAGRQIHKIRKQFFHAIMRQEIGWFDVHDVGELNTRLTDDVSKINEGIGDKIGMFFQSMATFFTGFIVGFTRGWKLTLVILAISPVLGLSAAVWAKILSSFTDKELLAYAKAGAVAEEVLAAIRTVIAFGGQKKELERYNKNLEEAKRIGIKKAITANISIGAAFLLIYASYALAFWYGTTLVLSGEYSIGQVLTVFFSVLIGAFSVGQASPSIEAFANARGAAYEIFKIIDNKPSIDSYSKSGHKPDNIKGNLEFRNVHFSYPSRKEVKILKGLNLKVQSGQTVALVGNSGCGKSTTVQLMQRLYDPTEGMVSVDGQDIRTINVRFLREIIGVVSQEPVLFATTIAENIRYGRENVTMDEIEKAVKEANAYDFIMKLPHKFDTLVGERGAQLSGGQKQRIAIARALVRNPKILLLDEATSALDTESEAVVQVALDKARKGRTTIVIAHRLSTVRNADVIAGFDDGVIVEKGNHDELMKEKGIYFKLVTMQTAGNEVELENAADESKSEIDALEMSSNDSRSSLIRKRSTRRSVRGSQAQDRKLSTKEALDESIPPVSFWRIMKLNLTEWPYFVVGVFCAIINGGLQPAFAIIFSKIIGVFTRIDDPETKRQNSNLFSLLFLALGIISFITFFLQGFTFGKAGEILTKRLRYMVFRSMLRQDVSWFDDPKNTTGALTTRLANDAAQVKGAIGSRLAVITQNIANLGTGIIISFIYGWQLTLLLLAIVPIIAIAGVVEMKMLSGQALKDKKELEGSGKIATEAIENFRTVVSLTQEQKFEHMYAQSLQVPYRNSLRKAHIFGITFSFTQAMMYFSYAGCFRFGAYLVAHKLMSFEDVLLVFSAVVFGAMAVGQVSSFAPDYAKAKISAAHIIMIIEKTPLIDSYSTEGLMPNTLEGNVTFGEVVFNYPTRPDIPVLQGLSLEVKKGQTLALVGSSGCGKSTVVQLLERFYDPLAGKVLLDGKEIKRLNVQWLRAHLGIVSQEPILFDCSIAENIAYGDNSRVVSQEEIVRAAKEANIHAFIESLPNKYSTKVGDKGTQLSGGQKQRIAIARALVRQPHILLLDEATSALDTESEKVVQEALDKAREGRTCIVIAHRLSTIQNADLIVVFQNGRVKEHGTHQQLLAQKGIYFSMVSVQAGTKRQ

[5] = biological target: T1, ATP-dependent translocase ABCB1; experiment: Reversal of P-glycoprotein-mediated multidrug resistance in human MDR1 gene transfected mouse L5178Y cells assessed as fluorescence activity ratio at 40 ug/ml by flow cytometry; format: cell-based
[6] = biological target: T1, ATP-dependent translocase ABCB1; experiment: Reversal of P-glycoprotein-mediated multidrug resistance in human MDR1 gene transfected mouse L5178Y cells assessed as fluorescence activity ratio at 0.4 ug/ml by flow cytometry; format: cell-based
Outline: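 L5178 MDR1-transfected cells and parental cells grown in McCoy's 5A with 10% heat-inactivated horse serum, L-glutamine and antibiotics. Compound in DMSO added to cell aliquots for 10 min at room temperature. Rhodamine 123 then added (final 5.2 μM) for 20 min at 37 °C. Cells washed twice, resuspended in PBS pH 7.4, read by flow cytometry. FAR = (treated/untreated MDR) ÷ (treated/untreated parental).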

[7] = biological target: T1, ATP-dependent translocase ABCB1; experiment: Reversal of P-glycoprotein-mediated multidrug resistance in human MDR1 gene transfected human Colo 320 cells assessed as fluorescence activity ratio at 4 ug/ml by flow cytometry; format: cell-based
Outline: (§1)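 Colo320/MDR1 cells run as for the L5178 rhodamine 123 assay: compound preincubation 10 min at room temperature, then rhodamine 123 (final 5.2 μM) for 20 min at 37 °C. Monolayers detached with 0.25% trypsin for 2–3 min before flow cytometry. FAR taken as the treated/untreated fluorescence ratio in MDR cells over that in parental cells.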

[8] = biological target: T1, ATP-dependent translocase ABCB1; experiment: Reversal of P-glycoprotein-mediated multidrug resistance in human MDR1 gene transfected human Colo 320 cells assessed as fluorescence activity ratio at 0.4 ug/ml by flow cytometry; format: cell-based; outline: as §1
L5178Y [9] = experiment: Toxicity in human MDR1 gene transfected mouse L5178Y cells at 40 ug/ml; format: cell-based

SMILES | pKa [1] | LogP [2] | IC50 (L5178Y [3]) [µg/mL] | Ratio [4] | Ratio [5] | LogP ([2]; read-out: LogP) | also measured
Cl.O=C1/C(=C/c2ccccc2)CN(C(=O)c2ccc(OCCN3CCCCC3)cc2)C/C1=C\c1ccccc1 | 11.1 | 5.51 | 3.28 | – | – | – | –
Cl.O=C1/C(=C/c2ccc([N+](=O)[O-])cc2)CN(C(=O)c2ccc(OCCN3CCCCC3)cc2)C/C1=C\c1ccc([N+](=O)[O-])cc1 | 11.1 | 5.42 | 2.15 | 145 | 51.5 | – | –
Cc1ccc(/C=C2\CNC/C(=C\c3ccc(C)cc3)C2=O)cc1 | – | 4.25 | – | 3.26 | 4.03 | – | Ratio [6]: 1; Ratio [7]: 2.42; Ratio [8]: 1.24
CN(C)CCOc1ccc(C(=O)N2C/C(=C\c3ccc([N+](=O)[O-])cc3)C(=O)/C(=C/c3ccc([N+](=O)[O-])cc3)C2)cc1.Cl | 10.7 | – | – | – | – | 4.52 | –
CN(C)CCOc1ccc(C(=O)N2C/C(=C\c3ccccc3)C(=O)/C(=C/c3ccccc3)C2)cc1.Cl | 10.7 | 4.6 | – | 45.5 | 51.6 | – | –
CN(C)CCOc1ccc(C(=O)N2C/C(=C\c3ccc(Cl)cc3)C(=O)/C(=C/c3ccc(Cl)cc3)C2)cc1.Cl | 10.7 | 5.95 | – | – | – | – | –
CC[N+](C)(CC)CCOc1ccc(C(=O)N2C/C(=C\c3ccccc3)C(=O)/C(=C/c3ccccc3)C2)cc1.[I-] | – | – | – | 1.37 | 1.05 | 1.37 | –
O=C1/C(=C/c2ccccc2)CNC/C1=C\c1ccccc1 | – | 3.38 | – | 1.58 | 2 | – | –
O=C1/C(=C/c2ccc([N+](=O)[O-])cc2)CNC/C1=C\c1ccc([N+](=O)[O-])cc1 | – | 3.27 | – | – | – | – | –
CCN(CC)CCOc1ccc(C(=O)N2C/C(=C\c3ccc(C)cc3)C(=O)/C(=C/c3ccc(C)cc3)C2)cc1.Cl | 10.8 | 6.25 | 1.56 | 106 | 66.6 | – | –
Cl.O=C1/C(=C/c2ccccc2)CN(C(=O)c2ccc(OCCN3CCOCC3)cc2)C/C1=C\c1ccccc1 | 8.5 | – | – | – | – | 4.64 | –
Cc1ccc(/C=C2\CN(C(=O)c3ccc(OCCN4CCCCC4)cc3)C/C(=C\c3ccc(C)cc3)C2=O)cc1.Cl | 11.1 | 6.4 | 2.83 | 179 | 146 | – | Ratio [6]: 7.35; Ratio [7]: 10.8; Ratio [8]: 2.49
Cc1ccc(/C=C2\CN(C(=O)c3ccc(OCCN4CCOCC4)cc3)C/C(=C\c3ccc(C)cc3)C2=O)cc1.Cl | 8.5 | – | – | – | – | 5.34 | –
CCN(CC)CCOc1ccc(C(=O)N2C/C(=C\c3ccc([N+](=O)[O-])cc3)C(=O)/C(=C/c3ccc([N+](=O)[O-])cc3)C2)cc1.Cl | 10.8 | 5.27 | – | 77.5 | 14.1 | – | –
CC[N+](C)(CC)CCOc1ccc(C(=O)N2C/C(=C\c3ccc(Cl)cc3)C(=O)/C(=C/c3ccc(Cl)cc3)C2)cc1.[I-] | – | – | – | 1.21 | 1.85 | 2.73 | –
Cl.O=C1/C(=C/c2ccc(Cl)cc2)CN(C(=O)c2ccc(OCCN3CCCCC3)cc2)C/C1=C\c1ccc(Cl)cc1 | 11.1 | 6.86 | 4.17 | 157 | 133 | – | –
Cl.O=C1/C(=C/c2ccc([N+](=O)[O-])cc2)CN(C(=O)c2ccc(OCCN3CCOCC3)cc2)C/C1=C\c1ccc([N+](=O)[O-])cc1 | 8.5 | – | – | – | – | 4.36 | –
Cl.O=C1/C(=C/c2ccc(Cl)cc2)CN(C(=O)c2ccc(OCCN3CCOCC3)cc2)C/C1=C\c1ccc(Cl)cc1 | 8.5 | – | – | 76 | 6.88 | 5.8 | –
CCN(CC)CCOc1ccc(C(=O)N2C/C(=C\c3ccccc3)C(=O)/C(=C/c3ccccc3)C2)cc1.Cl | 10.8 | 5.35 | 3.27 | – | – | – | –
Cc1ccc(/C=C2\CN(C(=O)c3ccc(OCCN(C)C)cc3)C/C(=C\c3ccc(C)cc3)C2=O)cc1.Cl | 10.7 | 5.5 | – | – | – | – | Activity (L5178Y [9]): Toxic
CC[N+](C)(CC)CCOc1ccc(C(=O)N2C/C(=C\c3ccc([N+](=O)[O-])cc3)C(=O)/C(=C/c3ccc([N+](=O)[O-])cc3)C2)cc1.[I-] | – | – | – | 1.03 | 1.22 | 1.3 | –
O=C1/C(=C/c2ccc(Cl)cc2)CNC/C1=C\c1ccc(Cl)cc1 | – | 4.71 | – | 1.25 | 0.91 | – | –
CC[N+](C)(CC)CCOc1ccc(C(=O)N2C/C(=C\c3ccc(C)cc3)C(=O)/C(=C/c3ccc(C)cc3)C2)cc1.[I-] | – | – | – | 1.93 | 114 | 2.27 | –
CCN(CC)CCOc1ccc(C(=O)N2C/C(=C\c3ccc(Cl)cc3)C(=O)/C(=C/c3ccc(Cl)cc3)C2)cc1.Cl | 10.8 | 6.71 | 1.53 | 118 | 99.7 | – | –
COc1ccc(CCN(C)CCC[C@](C#N)(c2ccc(OC)c(OC)c2)C(C)C)cc1OC | – | – | 42 (≈ 92.4 µM) | – | – | – | –
